Assay outcomes: PubChem BioAssay, Broad Institute
The list is not random: actives were taken first. Their share in the collection is about 1.4%.
PvdQ acylase – P. aeruginosa PvdQ acylase inhibition; purified PvdQ acylase, fluorescence plate reader; inhibition, % at 10 µM; actives 0.063% (n = 340,000); in the data active = inhibition above about 30%, passing the limit was not always enough; inconclusive = no clear call, values can overlap the other calls
CAL PDZ FP-1 – blocks peptide binding to the human CAL PDZ domain; Q9HD26; purified CAL PDZ, TMR-peptide fluorescence polarization, 1 h; inhibition, % at 24.9 µM; actives 0.92% (n = 300,000); AID 602252;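 active = mean inhibition of at least 30% with at least half of replicates also reaching 30%; inconclusive = no clear call, values can overlap the other calls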
CDK5 p35 inh – blocks human CDK5/p35 kinase activity; Q00535+Q15078; Recombinant CDK5/p35, ADP-Glo luminescence, 60 min; inhibition, % at 10 µM; actives 0.01% (n = 330,000);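 active = highest replicate inhibition of at least 50% and at least 75% of replicates reaching 50%; inconclusive = only one of the two criteria met; inactive = both criteria failed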
Target sequence (Q00535 whole entry, looked up): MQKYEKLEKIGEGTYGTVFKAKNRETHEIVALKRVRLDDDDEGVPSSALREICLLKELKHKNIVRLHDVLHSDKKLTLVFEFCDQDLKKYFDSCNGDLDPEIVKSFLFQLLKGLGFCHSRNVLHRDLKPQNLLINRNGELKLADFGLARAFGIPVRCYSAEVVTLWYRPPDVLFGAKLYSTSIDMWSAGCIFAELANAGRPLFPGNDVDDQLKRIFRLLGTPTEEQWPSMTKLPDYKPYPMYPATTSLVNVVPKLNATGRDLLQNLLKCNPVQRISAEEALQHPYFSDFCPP
Target sequence (Q15078 whole entry, looked up): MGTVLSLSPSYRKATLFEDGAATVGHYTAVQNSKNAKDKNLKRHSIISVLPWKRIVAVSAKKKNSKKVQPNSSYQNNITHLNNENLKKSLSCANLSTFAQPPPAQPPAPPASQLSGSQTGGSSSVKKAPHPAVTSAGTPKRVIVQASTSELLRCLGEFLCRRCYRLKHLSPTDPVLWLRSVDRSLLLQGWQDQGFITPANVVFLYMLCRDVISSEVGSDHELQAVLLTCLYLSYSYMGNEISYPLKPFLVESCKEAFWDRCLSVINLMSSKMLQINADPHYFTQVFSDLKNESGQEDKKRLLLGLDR
Glyco luc inh – N-linked glycosylation inhibition; D54 ERlucT glycosylation luciferase reporter, 24 h; percent of 100 nM tunicamycin response; reporter increase, % at 12.5 µM; actives 0.23% (n = 360,000); AID 588692;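 active = mean luciferase reporter signal, scaled so untreated is 0 and the glycosylation-blocking control 100, at or above a set limit in every replicate; inconclusive = mean reaches the limit but not every replicate does; inactive = mean below the limit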;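 note: luciferase carries N-glycosylation sites so blocking glycosylation raises the light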
Vif inh – inhibitors of HIV Vif. HEK293T cells, Vif self-association by quenched fluorescence, imaging, 24 h. inhibition, % at 7.49 µM. actives 0.35% (n = 340,000). AID 602346; in the data active = inhibition above about 50%, passing the limit was not always enough; inconclusive = no clear call, values can overlap the other calls; inactive = below about 31%
CAL PDZ FP-2 – blocks peptide binding to human CAL PDZ domain; Q9HD26; purified CAL PDZ, TMR-peptide fluorescence polarization, 1 h; inhibition, % at 20 µM; actives 0.02% (n = 330,000);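 active = highest replicate inhibition of at least 40%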
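Assay system – tagged CAL PDZ protein CerCALP, purified · Timing – 1 h at RT · Compound – single point, 20 µM · Measured by – fluorescence polarization from S- and P-plane intensities, G-factor corrected · Evaluation – inhibition from polarization loss · Probe or stimulus – TMR reporter peptide T*-PRC34 · Buffer or medium – pH 7.4 phosphate-saline buffer, reducing agent, detergent, IgG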
Each line names hits and unclear results; the compound was inactive in the other large screens; ! = not confirmed by another sample.

CCOc1ccc(OCC)c(S(=O)(=O)NCc2ccccc2)c1	Vif inh 55
COc1ccc(C(=O)Nc2cc3c(cc2N2CCCCC2)n(C)c(=O)n3C)cc1OC	none
COc1ccc(N/N=C(\C#N)C(=N)N2CCCCC2)cc1	CAL PDZ FP-1 49
CN(CC/C=C1/c2ccccc2CSc2ccccc21)CCCO	none
C=C[C@@]1(C)CC(=O)[C@]2(O)[C@@]3(C)[C@@H](O)CCC(C)(C)[C@@H]3[C@H](OC(C)=O)[C@H](O)[C@@]2(C)O1	Vif inh 82
O=C(COc1ccc(Cl)cc1Br)NC1CC1	none (no result: CAL PDZ FP-1)
Nc1ccc(OCc2ccccc2)cc1[N+](=O)[O-]	PvdQ acylase 36.5
O=C1OC2(CCCCC2)OC(=O)C1=CNc1nc2ccccc2s1	CAL PDZ FP-1 52
Cc1cccc(COc2ccc(S(=O)(=O)N3CCOCC3)cc2[N+](=O)[O-])c1	none
Cc1csc(NC(=O)CSc2nsc(SCC(=O)Nc3nc(C)cs3)c2C#N)n1	none (no result: CAL PDZ FP-1)
O=C(Nc1ccon1)Nc1cccc(Cl)c1Cl	none
CCC(C)C(=O)OC1CCC=C2C=CC(C)C(CCC3CC(O)CC(=O)O3)C21 (stereo unspecified)	Glyco luc inh 41
CCCC[n+]1ccn(-c2nc3ccccc3nc2[N-]S(=O)(=O)c2ccc(C)cc2)c1	none
Cc1ccc(C(=O)N2CCN(S(=O)(=O)N3CCCCC3)CC2)cc1	none
CCCCCCC(=O)N(O)C1CC(=O)N(c2ccc(Cl)cc2)C1=O (stereo unspecified)	Glyco luc inh 61 (no result: CAL PDZ FP-1)
Cc1noc(C)c1NC(=O)N(C)C[C@H]1Oc2c(NC(=O)C3CC3)cccc2C(=O)N([C@H](C)CO)C[C@@H]1C	none
CCn1c(/C=C/c2ccccc2)nc2ccccc2c1=O	none
Cc1ccc(/C=C/C(=O)O)cc1S(=O)(=O)N1CCc2ccccc21	Vif inh 58
Cc1nc(C)c(C(=O)OCC(=O)NCc2ccccc2Cl)s1	none
CC(=O)N1CCc2cc(S(=O)(=O)CCC(=O)N3CCN(c4cc(C)ccc4C)CC3)ccc21	none
Cc1ccc(N/N=C(\C#N)C(=N)N2CCCCCC2)cc1	CAL PDZ FP-1 30 (no result: Vif inh)
O=C1COc2ccc(S(=O)(=O)N3CCN(c4ccccc4F)CC3)cc2N1	none
COc1ccc(CN(C)c2ncnc3sccc23)c(OC)c1OC	Glyco luc inh 30
CCn1c(SCc2ccc(C(=O)Nc3nccs3)cc2)nnc1-c1ccc(N)cc1	Vif inh 54
O=C(Nc1nccs1)c1ccc2ccccc2n1	CAL PDZ FP-1 35
CC(=N)C1=C(O)CC(c2ccccc2)CC1=O (stereo unspecified)	none (no result: CAL PDZ FP-1)
C[C@H]1CN(S(=O)C(C)(C)C)[C@@H](CCO)/C1=C\CCO (stereo partly specified)	none
Cc1ccc(/C=N\NC(=O)c2ccc(Cn3cc(Br)c([N+](=O)[O-])n3)o2)o1	none
O=C(Nc1ccc(Cl)cc1Cl)c1ccc2ncsc2c1	none
COC(=O)c1ccc(C(=O)Nc2ccc3nc(-c4ccncc4)[nH]c3c2)cc1	CAL PDZ FP-1 59
Cc1noc(C)c1CSc1nc2ccccc2c(=O)n1-c1ccccc1	none
O=C(Nc1ccc2ccccc2c1)c1cccc2ccccc12	CAL PDZ FP-1 69.9
Nc1nc(-c2cccnc2)nc2sc3c(c12)CCCC3	none
CC(=O)c1ccc(Nc2nc3ccccc3nc2NS(=O)(=O)c2cccs2)cc1	none
COC(=O)C1=C(C)NC(C)=C(C(=O)OC)C1C(=O)OC(C)C(=O)c1ccccc1 (stereo unspecified)	CAL PDZ FP-1 50!
Cc1c(C(=O)NC(=S)Nc2ccc(N3CCOCC3)cc2)cccc1[N+](=O)[O-]	none
Cc1nn(C(C)C(=O)NCCCN2CCCC2)c(=O)c2nn(-c3ccccc3)c(C)c12 (stereo unspecified)	none
COc1ccc(CCNC(=O)Cn2c(=O)n(-c3cc(F)ccc3F)c(=O)c3sccc32)cc1OC	none
Cc1ccc(CNC(=O)CNS(=O)(=O)c2ccc3c(c2)C(C)(C)C(=O)N3C)cc1	none (no result: CAL PDZ FP-1, Vif inh)
CC1CC(C)CN(CCCNS(=O)(=O)c2ccc3c(c2)CCN3C(=O)C2CC2)C1 (stereo unspecified)	CAL PDZ FP-1 120
COc1ccc(/C=C2\CN(Cc3ccccc3)C/C(=C\c3ccc(OC)c(O)c3)C2=O)cc1O	Vif inh 59
COc1cc(C)cc(C(=O)C=Cc2ccccc2)c1O	Glyco luc inh 31 (no result: CAL PDZ FP-1)
Cc1cc(C)c2nc3nc(C)c(C)cc3c(N)c2c1	Glyco luc inh 95
CC(=O)c1sc(-c2ccc(Cl)cc2)cc1N	none
COc1cccc(CN(CC2CCCO2)S(=O)(=O)c2ccc(-n3cnnn3)c(OC)c2)c1 (stereo unspecified)	none
CCc1noc(C)c1C(=O)Nc1nc2c(C)cccc2s1	none
Cc1oc(-c2ccc(Cl)cc2)nc1CS(=O)CC(=O)NC1CCCC1 (stereo unspecified)	none
O=[N+]([O-])c1ccccc1N/N=C1\CC2CC=CC12 (stereo unspecified)	PvdQ acylase 58
CC1(C(=O)NS(=O)(=O)c2cccc(C#N)c2)CCN1C(=O)CC1CCCCC1 (stereo unspecified)	none (no result: PvdQ acylase, CAL PDZ FP-1, CDK5 p35 inh, Vif inh, CAL PDZ FP-2)
O=C(O)c1ccc(CNC(=O)c2ccccc2NC(=O)c2cccc([N+](=O)[O-])c2)cc1	none
CC(C)(C)NC(=O)CCSc1nnc(-c2ccco2)o1	CAL PDZ FP-1 111
O=C(N/N=C\c1cccc(Cl)c1)c1ccc(Cn2cc(Br)c([N+](=O)[O-])n2)o1	CAL PDZ FP-1 86
O=C(Cc1ncon1)Nc1ccc(F)c(F)c1F	CAL PDZ FP-1 78
O=C(Nc1ccccc1C(=O)Nc1ccccn1)c1ccc([N+](=O)[O-])cc1	CAL PDZ FP-1 42.8
O=C(COC(=O)c1cc(Cl)ccc1O)NNC(=O)c1ccccc1F	none
COC(=O)c1cc2ccsc2n1Cc1ccccc1F	none
Cn1c(NN)nc2c1c(=O)n(Cc1ccccc1)c(=O)n2C	none
C[N+](C)(C)CCN1C(=O)CSC1=O	Vif inh 55
N#Cc1c(N)c(C#N)c(-c2ccc(O)cc2)c2c1CCCC2	CAL PDZ FP-1 75
COCCNC(=O)C1(C)CCN(C(=O)c2ccc(C(F)(F)F)nc2C)C1 (stereo unspecified)	none (no result: PvdQ acylase, CAL PDZ FP-1, CDK5 p35 inh, Vif inh, CAL PDZ FP-2)
COc1ccc(/C=C/C(=O)NC(=S)NCCc2ccc(OC)c(OC)c2)cc1	Vif inh 70.3
Cc1cc(OCCCN2CCCC2)ccc1Cl	none
CC(C)[C@H]1COCCS(=O)(=O)N1Cc1ccccc1-c1ccccc1	none
COc1cc(C(=O)NNC(=S)NCc2ccco2)cc(OC)c1OC	none (no result: CAL PDZ FP-1)
CCOC(=O)C1=CC[C@H]2c3c(c4ccccc4n3C)C(=O)C1N2C	none
CC(C)C(C)(C#N)NC(=O)CSc1nnc(-c2ccncc2)n1Cc1ccccc1 (stereo unspecified)	CAL PDZ FP-1 35
O=c1[nH]c(CSc2ncnc3sc(-c4ccccc4)cc23)nc2ccccc12	Glyco luc inh 33
COCCN(C(=O)COC(=O)/C=C/c1ccc2ccccc2n1)c1c(N)n(Cc2ccccc2)c(=O)[nH]c1=O	CAL PDZ FP-1 43
O=C(NCc1ccccc1)c1ccc(NC(=O)C2CC2)cc1	none
